14 compounds from ChEMBL document CHEMBL1240335, “Integrating high-content screening and ligand-target prediction to identify mechanism of action” (Nat Chem Biol, 2008) can be followed below.

What all share (format): functional, cell-based
The test system of test [1] is HeLa. Briefly: Inhibition of mitosis in human HeLa cells by imaging analysis. Summed up: (§1)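 HeLa cells (2,000 per well, DMEM with 10% FBS) were plated overnight, then treated with compound at 10 μM final for 20 h at 37 °C, in duplicate. Cells were pulsed 40 min with 500 nM EdU and fixed in 3.7% paraformaldehyde. Replication was read by rhodamine-azide click labelling, mitosis by anti-phosphohistone H3 Ser10/Cy5, and DNA by Hoechst. Automated 10× imaging scored ≥500 cells per well.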

The test system of test [2] is HeLa. Briefly: Cytotoxicity against human HeLa cells assessed as inhibition of DNA replication by imaging analysis. Summed up: as §1
In test [3] the test system is HeLa. Description: Induction of cell cycle arrest in human HeLa cells assessed as accumulation at G1 arrest at 10 uM after 20 hrs by Hoescht 33342 staining. The procedure, abridged: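 HeLa cells plated at 2,000 per well in DMEM with 10% FBS and penicillin/streptomycin, grown overnight, then treated at a final 10 μM (diluted from 10 mM DMSO stock) for 20 h at 37 °C in duplicate. Pulsed 40 min with 500 nM EdU, fixed in 3.7% paraformaldehyde, stained with Hoechst 33342, anti-phosphoH3 Ser10 and rhodamine-azide. Imaged by automated microscopy at 10×; ≥500 cells scored per well.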

Calls of active or inactive are those of the source. The calls are words filed in the database; no cut-off is given here.

`C[C@]12C=CC(=O)C=C1CC[C@H]1[C@@H]3C[C@@H](O)[C@](O)(C(=O)CO)[C@@]3(C)C[C@H](O)[C@@]12F`: the inhibition entry in the test with HeLa [1] and in the test with HeLa [2] was “Active” throughout.

With `C[C@@H]1C[C@@H]([C@H](O)CC2CC(=O)NC(=O)C2)C(=O)[C@@H](C)C1`, the inhibition entry with HeLa [1] and with HeLa [2] was “Active” in each case.

For `CC1=C2O[C@]3(O)C=C2C(=C(O)C1=O)[C@@H]1O[C@H](CC[C@H](C)/C=C(\C)C[C@@H](C)C[C@@H]3C)[C@H](C)[C@H](O)[C@H]1C`, the outcome with HeLa [3] was Active.

For `C[C@]12CC[C@H](O)C[C@H]1CC[C@@H]1[C@@H]2CC[C@]2(C)[C@@H](C3=CC(=O)OC3)CC[C@]12O`, the inhibition result in the test with HeLa [1] and with HeLa [2] was “Active” each time.

On to `CCC(=O)O[C@]1(C(=O)CCl)[C@@H](C)C[C@H]2[C@@H]3CCC4=CC(=O)C=C[C@]4(C)[C@@]3(F)[C@@H](O)C[C@@]21C`, for which the inhibition entry in the test on HeLa [1] and in the test on HeLa [2] was “Active” throughout.

On to `CC(C)[C@H]1CC[C@@](O)(CCl)[C@H]2C(=O)OCC(C(=O)O)=C[C@H]12`, for which the outcome in the test on HeLa [3] was Active.

In the case of `C[C@H]1O[C@@H](O[C@H]2[C@@H](O)C[C@H](O[C@H]3[C@@H](O)C[C@H](O[C@H]4CC[C@@]5(C)[C@H](CC[C@@H]6[C@@H]5C[C@@H](O)[C@]5(C)[C@@H](C7=CC(=O)OC7)CC[C@]65O)C4)O[C@@H]3C)O[C@@H]2C)C[C@H](O)[C@@H]1O`, the inhibition entry in the test on HeLa [1] and in the test on HeLa [2] was “Active” each time.

Turning to `C[C@@H]1C[C@H]2[C@@H]3CCC4=CC(=O)C=C[C@]4(C)[C@@]3(F)[C@@H](O)C[C@]2(C)[C@@]1(O)C(=O)CO`, the inhibition entry in the test on HeLa [1] and with HeLa [2] was “Active” throughout.

For the compound `C#C[C@]1(O)CC[C@H]2[C@@H]3CCC4=Cc5oncc5C[C@]4(C)[C@H]3CC[C@@]21C`, the inhibition entry in the test with HeLa [1] and in the test with HeLa [2] was “Active” throughout.

As to `CCCCCC[C@H]1CC[C@@](O)([C@@](C)(O)C(=O)N[C@@H]2C(=O)N3NCCC[C@@H]3C(=O)N(O)[C@@H](COC)C(=O)NCC(=O)N3NCCC[C@H]3C(=O)N(O)[C@H](C)C(=O)O[C@H]2C)OC1C` (some centres undefined), the result in the test with HeLa [3] was Active.

With `C[C@@H]1O[C@@H](O[C@H]2C[C@@H](O)[C@]3(CO)[C@H]4[C@H](O)C[C@]5(C)[C@@H](C6=CC(=O)OC6)CC[C@]5(O)[C@@H]4CC[C@]3(O)C2)[C@H](O)[C@H](O)[C@H]1O`, the inhibition entry with HeLa [1] and in the test with HeLa [2] was “Active” each time.

Turning to `COC[C@H]1C(=O)NCC(=O)N2NCCC[C@H]2C(=O)N(O)[C@H](C)C(=O)O[C@@H](C(C)C)[C@H](NC(=O)[C@](C)(O)[C@]2(O)CC[C@@H](CC(C)C)[C@H](C)O2)C(=O)N2NCCC[C@@H]2C(=O)N1O`, the outcome in the test on HeLa [3] was Active.

`CC(=O)[C@H]1CC[C@H]2[C@@H]3CCC4=CC(=O)CC[C@]4(C)[C@H]3CC[C@]12C`: the inhibition entry in the test with HeLa [1] and in the test on HeLa [2] was “Active” throughout.

`CC[C@H]1CN2CCc3cc(OC)c(OC)cc3[C@@H]2C[C@@H]1C[C@H]1NCCc2cc(OC)c(OC)cc21`: the inhibition result with HeLa [1] and in the test on HeLa [2] was “Active” in each case.
